In publication PMC4878412 (Cancer chemotherapy and pharmacology, 2015):

What was measured:
[1] = system: DDX3; details: ref [1]; cited from earlier work
[2] = free RK-33; no method in this paper, no reference given; cited from earlier work
[3] = In vivo retention of RK-33 in plasma, liver and lungs 48 h after administration; details: mice, 48 h after intraperitoneal injection of 0.80 mg free RK-33
Procedure, shortened: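 Female athymic NCr-nu/nu mice (4–5 weeks, three animals) got free test compound 0.8 mg i.p. and were killed at 48 h. Blood was drawn intracardially into heparin tubes and spun at 8000 rpm for 5 min. Liver and lungs were weighed and homogenised in 3 volumes cold PBS. Plasma or homogenate (0.1 mL) was extracted with 1 mL chloroform/isopropanol (1:1), shaken 3 min and centrifuged.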

[4] = ref [1]; cited from earlier work
[5] = ref [1]; cited from earlier work; remark: listed apart in the source

In the case of RK-33, the “Inhibition of DDX3 (in words)” value [1] is listed as “effectively inhibits”, the “Systemic half-life (t½)” value [2] is listed as 7.3 h and the RK-33 in liver [3] is listed as < 1 µg/mL. The RK-33 in lungs [3] was < 1 µg/mL, the RK-33 in plasma [3] was < 1 µg/mL and the “Cell cycle effect (in words)” value [4] was “induce G1 arrest”. The “Toxicity in mice (in words)” value [5] was “little or no toxicity”.
